{
  "source": "ChEMBL document CHEMBL1151764",
  "about": "“Search for inhibitors of bacterial and human protein kinases among derivatives of diazepines[1,4] annelated with maleimide and indole cycles” (J Med Chem, 2008)",
  "key": {"Streptomyces coelicolor [1]": {"system": "Streptomyces coelicolor", "assay": "Inhibition of Ca(2+)/Calmodulin-dependent aph8 phosphorylation in Streptomyces coelicolor cell lysate assessed as [32Pi] incorporation into aph8 at 500 nM by microplate scintillation counter relative to control", "design": "scale not given: the % may be the effect or the level left", "summary_of_the_method": "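Radiometric in vitro assay of actinobacterial protein kinases. Kinases incubated under standard conditions with [γ-³²P]ATP and aphVIII as substrate, with or without modulators or inhibitors. Read-out was incorporation of the γ-phosphoryl residue into aphVIII.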"}, "[2]": {"target": "T1, Cyclin-dependent kinase 2 (Homo sapiens, UniProt P24941)", "assay": "Inhibition of human CDK2/Cyc2"}, "[3]": {"target": "T1, Cyclin-dependent kinase 2", "assay": "Inhibition of human CDK2/CycA"}, "Streptomyces coelicolor [4]": {"system": "Streptomyces coelicolor", "assay": "Inhibition of aph8-induced kanamycin phosphorylation in Streptomyces coelicolor cell lysate assessed as [32Pi] incorporation into kanamycin at 10 uM by microplate scintillation counter relative to control", "design": "scale not given: the % may be the effect or the level left"}, "Streptomyces lividans [5]": {"system": "Streptomyces lividans", "assay": "Inhibition of aph8 positive Streptomyces lividans at 20 uM after 20 hrs by paper disk method", "assay_type": "functional", "conditions": "read-out: IZ", "summary_of_the_method": "(§1)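 Test culture was Streptomyces lividans carrying plasmid pSU23 with the aphVIII gene, whose kanamycin-inactivating activity depends on Ser/Thr kinase phosphorylation. Paper disks (7 mm) held kanamycin (5 µg/disk) plus test compound at subtoxic amounts, about half the minimal growth-inhibitory dose. Disks went on plates of log-phase cells at 28 °C for 20 h. Read-out was lysis zone diameter.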"}, "Streptomyces lividans [6]": {"system": "Streptomyces lividans", "assay": "Inhibition of aph8 positive Streptomyces lividans at 5 uM after 20 hrs by paper disk method", "assay_type": "functional", "conditions": "read-out: IZ", "summary_of_the_method": "as §1"}, "Streptomyces lividans [7]": {"system": "Streptomyces lividans", "assay": "Inhibition of aph8 positive Streptomyces lividans at 10 uM after 20 hrs by paper disk method", "assay_type": "functional", "conditions": "read-out: IZ", "summary_of_the_method": "as §1"}, "Streptomyces lividans [8]": {"system": "Streptomyces lividans", "assay": "Inhibition of aph8 positive Streptomyces lividans at 80 uM after 20 hrs by paper disk method", "assay_type": "functional", "conditions": "read-out: IZ", "summary_of_the_method": "as §1"}, "Streptomyces lividans [9]": {"system": "Streptomyces lividans", "assay": "Inhibition of aph8 positive Streptomyces lividans at 40 uM after 20 hrs by paper disk method", "assay_type": "functional", "conditions": "read-out: IZ", "summary_of_the_method": "as §1"}, "Streptomyces lividans [10]": {"system": "Streptomyces lividans", "assay": "Inhibition of aph8 positive Streptomyces lividans at 100 uM after 20 hrs by paper disk method", "assay_type": "functional", "conditions": "read-out: IZ", "summary_of_the_method": "as §1"}, "Streptomyces lividans [11]": {"system": "Streptomyces lividans", "assay": "Inhibition of aph8 positive Streptomyces lividans at 50 uM after 20 hrs by paper disk method", "assay_type": "functional", "conditions": "read-out: IZ", "summary_of_the_method": "as §1"}, "Streptomyces lividans [12]": {"system": "Streptomyces lividans", "assay": "Inhibition of aph8 positive Streptomyces lividans at 25 uM after 20 hrs by paper disk method", "assay_type": "functional", "conditions": "read-out: IZ", "summary_of_the_method": "as §1"}, "Angiopoietin-1 receptor": {"target": "Angiopoietin-1 receptor (Homo sapiens, UniProt Q02763)", "assay": "Inhibition of human TIE2"}, "[13]": {"target": "Cyclin-dependent kinase 4/cyclin D1 (Homo sapiens, UniProt P11802)", "sequence (P11802 whole entry)": "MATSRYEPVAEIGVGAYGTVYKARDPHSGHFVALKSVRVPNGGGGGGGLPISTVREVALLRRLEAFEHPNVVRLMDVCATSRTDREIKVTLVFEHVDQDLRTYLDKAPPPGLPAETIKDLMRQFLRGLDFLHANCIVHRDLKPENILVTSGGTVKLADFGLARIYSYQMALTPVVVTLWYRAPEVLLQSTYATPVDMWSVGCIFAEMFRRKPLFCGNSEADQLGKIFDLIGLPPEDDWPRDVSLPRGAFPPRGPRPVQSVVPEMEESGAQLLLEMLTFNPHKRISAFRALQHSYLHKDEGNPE", "sequence (P24385 whole entry, further chain)": "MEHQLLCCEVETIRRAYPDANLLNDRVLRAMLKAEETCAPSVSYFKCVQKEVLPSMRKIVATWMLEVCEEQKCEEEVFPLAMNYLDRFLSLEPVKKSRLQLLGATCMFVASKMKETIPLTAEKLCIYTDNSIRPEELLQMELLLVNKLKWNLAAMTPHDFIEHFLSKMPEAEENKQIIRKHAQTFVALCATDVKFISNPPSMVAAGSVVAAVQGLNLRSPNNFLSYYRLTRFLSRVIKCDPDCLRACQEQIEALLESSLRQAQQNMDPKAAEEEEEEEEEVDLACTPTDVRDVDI", "assay": "Inhibition of human CDK4/CycD1", "assay_type": "protein-complex assay"}, "[14]": {"target": "Vascular endothelial growth factor receptor 2 (Homo sapiens, UniProt P35968)", "assay": "Inhibition of human VEGFR2"}, "[15]": {"target": "Vascular endothelial growth factor receptor 3 (Homo sapiens, UniProt P35916)", "sequence (P35916 whole entry)": "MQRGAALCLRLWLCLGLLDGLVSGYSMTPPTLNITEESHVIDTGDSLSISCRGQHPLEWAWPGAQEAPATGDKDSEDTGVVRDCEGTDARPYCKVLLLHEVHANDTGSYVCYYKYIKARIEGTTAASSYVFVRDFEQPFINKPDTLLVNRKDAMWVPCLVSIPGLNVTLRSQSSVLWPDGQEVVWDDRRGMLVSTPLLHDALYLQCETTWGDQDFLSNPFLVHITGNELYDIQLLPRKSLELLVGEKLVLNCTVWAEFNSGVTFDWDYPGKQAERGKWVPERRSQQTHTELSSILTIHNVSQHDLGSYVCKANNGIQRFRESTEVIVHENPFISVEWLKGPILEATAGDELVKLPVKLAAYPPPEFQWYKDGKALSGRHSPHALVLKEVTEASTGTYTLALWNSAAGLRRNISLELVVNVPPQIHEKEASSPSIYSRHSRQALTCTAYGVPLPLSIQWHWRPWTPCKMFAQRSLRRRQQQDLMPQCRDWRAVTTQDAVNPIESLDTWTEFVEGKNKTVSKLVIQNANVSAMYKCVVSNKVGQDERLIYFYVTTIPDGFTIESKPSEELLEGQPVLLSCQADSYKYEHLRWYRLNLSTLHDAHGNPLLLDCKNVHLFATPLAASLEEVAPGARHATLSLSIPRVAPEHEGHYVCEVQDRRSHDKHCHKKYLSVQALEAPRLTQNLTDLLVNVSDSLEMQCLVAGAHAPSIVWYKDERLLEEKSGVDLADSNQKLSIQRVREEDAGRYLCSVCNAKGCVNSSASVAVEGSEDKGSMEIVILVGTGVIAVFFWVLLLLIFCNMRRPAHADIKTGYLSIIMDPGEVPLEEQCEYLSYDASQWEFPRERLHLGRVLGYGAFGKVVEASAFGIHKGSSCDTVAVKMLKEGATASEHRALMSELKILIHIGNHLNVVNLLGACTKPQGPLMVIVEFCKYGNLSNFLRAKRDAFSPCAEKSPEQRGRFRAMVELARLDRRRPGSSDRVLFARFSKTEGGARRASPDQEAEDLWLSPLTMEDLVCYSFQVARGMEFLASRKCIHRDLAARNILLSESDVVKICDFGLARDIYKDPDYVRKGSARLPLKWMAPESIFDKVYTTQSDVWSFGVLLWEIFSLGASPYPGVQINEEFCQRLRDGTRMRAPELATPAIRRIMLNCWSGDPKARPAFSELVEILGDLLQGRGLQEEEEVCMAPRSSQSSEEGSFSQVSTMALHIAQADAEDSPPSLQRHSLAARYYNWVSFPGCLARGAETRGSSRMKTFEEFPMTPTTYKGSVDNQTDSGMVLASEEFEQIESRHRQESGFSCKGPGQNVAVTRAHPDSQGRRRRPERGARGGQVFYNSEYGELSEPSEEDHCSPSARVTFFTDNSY", "assay": "Inhibition of human VEGFR3"}, "[16]": {"target": "Epidermal growth factor receptor (Homo sapiens, UniProt P00533)", "sequence (P00533 whole entry)": "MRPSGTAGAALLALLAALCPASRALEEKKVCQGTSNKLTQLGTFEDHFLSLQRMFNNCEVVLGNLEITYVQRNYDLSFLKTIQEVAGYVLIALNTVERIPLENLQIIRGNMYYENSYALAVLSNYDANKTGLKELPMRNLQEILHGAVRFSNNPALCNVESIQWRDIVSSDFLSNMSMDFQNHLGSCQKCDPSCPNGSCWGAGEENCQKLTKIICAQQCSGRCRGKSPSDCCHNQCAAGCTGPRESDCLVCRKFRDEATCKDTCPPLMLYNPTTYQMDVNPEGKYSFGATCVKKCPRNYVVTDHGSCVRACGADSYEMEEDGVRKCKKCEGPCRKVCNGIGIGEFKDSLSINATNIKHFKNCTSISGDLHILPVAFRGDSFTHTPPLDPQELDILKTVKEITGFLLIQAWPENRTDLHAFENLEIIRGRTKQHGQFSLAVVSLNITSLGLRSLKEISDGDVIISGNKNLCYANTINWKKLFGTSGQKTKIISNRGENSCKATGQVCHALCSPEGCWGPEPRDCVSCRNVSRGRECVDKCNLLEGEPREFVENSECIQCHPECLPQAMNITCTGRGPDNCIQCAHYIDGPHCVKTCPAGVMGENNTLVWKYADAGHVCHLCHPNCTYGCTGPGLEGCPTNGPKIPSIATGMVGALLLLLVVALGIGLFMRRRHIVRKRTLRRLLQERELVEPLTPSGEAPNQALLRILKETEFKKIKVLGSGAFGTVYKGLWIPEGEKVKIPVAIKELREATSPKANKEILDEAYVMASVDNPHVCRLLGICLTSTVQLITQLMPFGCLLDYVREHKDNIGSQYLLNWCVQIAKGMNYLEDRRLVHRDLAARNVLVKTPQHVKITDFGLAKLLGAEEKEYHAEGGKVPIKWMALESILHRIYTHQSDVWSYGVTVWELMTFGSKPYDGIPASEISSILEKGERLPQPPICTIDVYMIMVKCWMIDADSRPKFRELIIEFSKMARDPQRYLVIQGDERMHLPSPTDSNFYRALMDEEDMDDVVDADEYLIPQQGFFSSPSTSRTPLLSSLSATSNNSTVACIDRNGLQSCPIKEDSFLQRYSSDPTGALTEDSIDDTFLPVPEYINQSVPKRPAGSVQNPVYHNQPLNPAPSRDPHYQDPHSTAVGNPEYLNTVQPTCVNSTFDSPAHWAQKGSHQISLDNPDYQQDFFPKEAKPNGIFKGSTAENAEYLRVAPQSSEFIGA", "assay": "Inhibition of human EGFR"}, "[17]": {"target": "Insulin-like growth factor 1 receptor (Homo sapiens, UniProt P08069)", "sequence (P08069 31-736 limits assumed)": "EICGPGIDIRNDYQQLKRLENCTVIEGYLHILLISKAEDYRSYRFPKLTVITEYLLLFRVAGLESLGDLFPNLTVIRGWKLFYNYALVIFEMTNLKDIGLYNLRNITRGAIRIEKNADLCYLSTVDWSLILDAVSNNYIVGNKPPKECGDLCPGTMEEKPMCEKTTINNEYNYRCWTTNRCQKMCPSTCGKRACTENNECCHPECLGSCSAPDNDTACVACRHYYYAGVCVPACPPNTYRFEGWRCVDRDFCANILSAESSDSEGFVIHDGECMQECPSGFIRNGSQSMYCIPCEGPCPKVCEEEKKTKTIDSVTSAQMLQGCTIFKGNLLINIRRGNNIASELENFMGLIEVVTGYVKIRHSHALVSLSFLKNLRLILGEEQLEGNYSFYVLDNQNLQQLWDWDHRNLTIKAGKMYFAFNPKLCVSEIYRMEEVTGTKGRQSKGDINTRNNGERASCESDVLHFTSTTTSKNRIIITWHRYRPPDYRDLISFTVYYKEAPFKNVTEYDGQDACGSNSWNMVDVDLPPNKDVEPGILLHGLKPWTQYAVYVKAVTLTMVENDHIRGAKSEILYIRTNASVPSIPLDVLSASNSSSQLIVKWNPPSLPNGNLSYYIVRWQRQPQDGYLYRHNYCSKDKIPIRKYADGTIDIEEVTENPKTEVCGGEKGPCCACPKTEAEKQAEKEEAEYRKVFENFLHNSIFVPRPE", "sequence (P08069 741-1367 limits assumed)": "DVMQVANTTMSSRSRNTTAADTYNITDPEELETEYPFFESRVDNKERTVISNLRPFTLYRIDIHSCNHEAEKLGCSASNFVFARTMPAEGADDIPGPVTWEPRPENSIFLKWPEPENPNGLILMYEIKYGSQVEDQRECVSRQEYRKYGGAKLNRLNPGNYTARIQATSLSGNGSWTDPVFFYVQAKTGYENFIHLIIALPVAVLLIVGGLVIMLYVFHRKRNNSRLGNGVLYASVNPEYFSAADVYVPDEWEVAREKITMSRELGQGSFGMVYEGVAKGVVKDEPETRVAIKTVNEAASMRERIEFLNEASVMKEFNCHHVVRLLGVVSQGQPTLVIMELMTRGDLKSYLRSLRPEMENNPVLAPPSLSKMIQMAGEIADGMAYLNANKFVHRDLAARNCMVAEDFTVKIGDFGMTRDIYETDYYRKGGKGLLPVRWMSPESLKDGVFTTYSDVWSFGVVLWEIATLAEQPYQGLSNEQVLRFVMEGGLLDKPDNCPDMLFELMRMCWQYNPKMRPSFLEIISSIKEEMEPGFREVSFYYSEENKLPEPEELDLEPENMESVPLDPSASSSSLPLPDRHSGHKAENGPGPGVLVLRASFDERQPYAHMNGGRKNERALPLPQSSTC", "assay": "Inhibition of human IGF1R"}, "Insulin receptor": {"target": "Insulin receptor (Homo sapiens, UniProt P06213)", "assay": "Inhibition of human INSR"}, "[18]": {"target": "Hepatocyte growth factor receptor (Homo sapiens, UniProt P08581)", "assay": "Inhibition of human MET"}, "[19]": {"target": "Serine/threonine-protein kinase B-raf (Homo sapiens, UniProt P15056, V600E)", "assay": "Inhibition of human B-RAF-V600E mutant"}},
  "data": [
    {"smiles": "CN([C@@H](Cc1ccc(OS(=O)(=O)c2cccc3cnccc23)cc1)C(=O)N1CCN(c2ccccc2)CC1)S(=O)(=O)c1cccc2cnccc12", "values": [
      {"measurement": "Activity", "setting": "Streptomyces coelicolor [1]", "result": 113, "unit": "%"}
    ]},
    {"smiles": "N=C(N)SCCCN1C(=O)C2=C(C1=O)n1ccc3cccc(c31)C1Cc3ccccc3N21", "note": "(stereo not drawn)", "values": [
      {"measurement": "IC50", "setting": "[2]", "result": 4.3, "unit": "µM"}
    ]},
    {"smiles": "O=C1C2=C(C(=O)N1CCCSC1=NCCN1)n1ccc3cccc(c31)C1Cc3ccccc3N21", "note": "(stereo not drawn)", "values": [
      {"measurement": "IC50", "setting": "[3]", "result": 7.7, "unit": "µM"}
    ]},
    {"smiles": "CCN(CC)CCCN1C(=O)C2=C(C1=O)n1ccc3cccc(c31)C1Cc3ccccc3N21", "note": "(stereo not drawn)", "values": [
      {"measurement": "Activity", "setting": "Streptomyces coelicolor [4]", "result": 94, "unit": "%"},
      {"measurement": "zone of inhibition at 20 µM", "setting": "Streptomyces lividans [5]", "result": 7.5, "unit": "mm"},
      {"measurement": "zone of inhibition at 5 µM", "setting": "Streptomyces lividans [6]", "result": 0, "unit": "mm"},
      {"measurement": "zone of inhibition at 10 µM", "setting": "Streptomyces lividans [7]", "result": 0, "unit": "mm"},
      {"measurement": "zone of inhibition at 80 µM", "setting": "Streptomyces lividans [8]", "result": 11, "unit": "mm"},
      {"measurement": "zone of inhibition at 40 µM", "setting": "Streptomyces lividans [9]", "result": 9, "unit": "mm"}
    ]},
    {"smiles": "CCN(CC)Cc1cn2c3c(cccc13)C1Cc3ccccc3N1C1=C2C(=O)NC1=O", "note": "(stereo not drawn)", "values": [
      {"measurement": "Activity", "setting": "Streptomyces coelicolor [4]", "result": 92, "unit": "%"},
      {"measurement": "zone of inhibition at 5 µM", "setting": "Streptomyces lividans [6]", "result": 0, "unit": "mm"},
      {"measurement": "zone of inhibition at 10 µM", "setting": "Streptomyces lividans [7]", "result": 0, "unit": "mm"},
      {"measurement": "zone of inhibition at 100 µM", "setting": "Streptomyces lividans [10]", "result": 12, "unit": "mm"},
      {"measurement": "zone of inhibition at 50 µM", "setting": "Streptomyces lividans [11]", "result": 9, "unit": "mm"},
      {"measurement": "zone of inhibition at 25 µM", "setting": "Streptomyces lividans [12]", "result": 7.5, "unit": "mm"}
    ]},
    {"smiles": "N=C(Nc1ccccc1)SCCCN1C(=O)C2=C(C1=O)n1ccc3cccc(c31)C1Cc3ccccc3N21", "note": "(stereo not drawn)", "values": [
      {"measurement": "IC50", "setting": "Angiopoietin-1 receptor", "result": 8.9, "unit": "µM"},
      {"measurement": "IC50", "setting": "[13]", "result": 7.9, "unit": "µM"},
      {"measurement": "IC50", "setting": "[14]", "result": 4.3, "unit": "µM"},
      {"measurement": "IC50", "setting": "[3]", "result": 5.1, "unit": "µM"},
      {"measurement": "IC50", "setting": "[15]", "result": 9.6, "unit": "µM"},
      {"measurement": "IC50", "setting": "[16]", "result": 9.5, "unit": "µM"},
      {"measurement": "IC50", "setting": "[17]", "result": 2.3, "unit": "µM"}
    ]},
    {"smiles": "CNC(=N)SCCCN1C(=O)C2=C(C1=O)n1ccc3cccc(c31)C1Cc3ccccc3N21", "note": "(stereo not drawn)", "values": [
      {"measurement": "IC50", "setting": "Insulin receptor", "result": 5.1, "unit": "µM"},
      {"measurement": "IC50", "setting": "[18]", "result": 6.7, "unit": "µM"},
      {"measurement": "IC50", "setting": "[13]", "result": 5.7, "unit": "µM"},
      {"measurement": "IC50", "setting": "[3]", "result": 5.3, "unit": "µM"},
      {"measurement": "IC50", "setting": "[19]", "result": 8, "unit": "µM"}
    ]},
    {"smiles": "COc1ccc(S(=O)(=O)Nc2ccccc2CN(C)C/C=C/c2ccc(Cl)cc2)cc1", "values": [
      {"measurement": "Activity", "setting": "Streptomyces coelicolor [1]", "result": 352, "unit": "%"}
    ]}
  ]
}
